# Screening results: PubChem BioAssay, The Scripps Research Institute Molecular Screening Center
# OX1R antag-1 – human HCRTR1 antagonism. inhibition, % at 5 µM. O43613. hit rate 0.43% among 330,000. AID 434989. CHO/OX1R cells, Fluo-8 calcium fluorescence, orexin A;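 active means inhibition above its plate's threshold, mean inhibition of all tested compounds on the plate plus 3 SD, cut at about 37% in these data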;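 further: 0% = orexin A challenge wells and 100% = SB-334867-A antagonist wells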
# TAAR1 antag – antagonists of human TAAR1; Q96RJ0; CHO RD-HGA16 TAAR1, Fluo-8 calcium fluorescence, antagonist; inhibition, % at 3 µM; hit rate 1.5% among 360,000; AID 624466;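 active means inhibition above a per-plate cutoff, the mean inhibition of test compounds on that plate plus 3 SD, cut at about 49% in these data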;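 further: 0% = DMSO plus EC80 beta-PEA response and 100% = DMSO alone without agonist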
#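 Material: RD-HGA16 CHO cells with stable hTAAR1 and Gα16; Dosing: single nominal final test compound concentration of 3 µM; Schedule: seeding 17-24 h prior, 75-min 37 °C, 30-min RT dye loading; Detection: kinetic Fluo-8 calcium fluorescence measurement; Measure: % inhibition from peak post-agonist over basal fluorescence ratio; Benchmarks: vehicle and agonist controls.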
# OX1R antag-2 – OX1R (human) antagonism; AID 485270; OX1R-expressing cells, FRET antagonist read-out; hit rate 1.8% among 330,000; O43613; inhibition, % at 6.6 µM; in the data active means inhibition mostly above about 38%, no sharp cut-off; inactive means mostly below about 40%;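 further: 0% = agonist challenge alone and 100% = reference antagonist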
# GPR7 antag – antagonists of human GPR7 (neuropeptides B/W receptor 1). P48145. GPR7-expressing cells, fluorescence antagonist assay. inhibition, % at 4.4 µM. hit rate 1.1% among 290,000; in the data active means inhibition above about 16%, passing the limit was not always enough;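 further: cells stimulated with the agonist NPW; 0% = agonist with vehicle and 100% = vehicle without agonist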
# Target sequence (P48145 whole entry, looked up): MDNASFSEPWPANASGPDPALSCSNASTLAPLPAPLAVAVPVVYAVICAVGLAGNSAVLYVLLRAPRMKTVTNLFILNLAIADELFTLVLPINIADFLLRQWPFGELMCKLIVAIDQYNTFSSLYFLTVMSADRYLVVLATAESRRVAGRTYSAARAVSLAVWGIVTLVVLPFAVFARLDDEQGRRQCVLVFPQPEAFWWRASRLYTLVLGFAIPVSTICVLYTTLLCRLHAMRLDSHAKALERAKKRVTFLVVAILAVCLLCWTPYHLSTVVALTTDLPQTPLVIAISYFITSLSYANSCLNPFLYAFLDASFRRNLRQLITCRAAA
# TAAR1 ag – human TAAR1 agonism; CHO RD-HGA16 TAAR1, Fluo-8 calcium fluorescence; vehicle wells 0%, saturating PEA agonist 100%; AID 624467; hit rate 0.99% among 360,000; Q96RJ0; activation, % at 3 µM;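 active means activation above the mean activation of all test compounds in the run plus 3 SD, cut at about 38% in these data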
#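 System: CHO-derived RD-HGA16 cells with stable Gα16 and human TAAR1 / Times: 17-24 h plating, Fluo-8 75 min 37 °C, 30 min RT / Technique: calcium-sensitive Fluo-8 signal, excitation 470-495, emission 515-575 nm / Measure: % activation relative to PEA EC100 response / Benchmarks: DMSO and PEA EC100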
# CHO parental Ca – counter-screen for OX1R antagonists: effect in parental CHO cells; parental CHO-K1, ATP-induced calcium, Fluo-8 fluorescence; inhibition, % at 5.6 µM; hit rate 0.63% among 330,000; AID 463079;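 active means inhibition above that plate's mean sample inhibition plus 3 SD, cut at about 26% in these data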;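 further: 0% = ATP-challenged DMSO wells and 100% = DMSO wells without ATP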
#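 test system = CHO parental line | reagent = ATP stimulus | measured by = intracellular calcium via Fluo-8 no-wash fluorescent dye | control set = ATP and no-ATP DMSO wells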
# GPR7 antag cf – confirmation of human GPR7 antagonists | inhibition, % at 4.4 µM | hit rate 52% among 2,400 | GPR7-expressing cells, calcium fluorescence antagonist mode | shares compounds with GPR7 antag; in the data active means inhibition above about 24%;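 further: stimulated with the GPR7 agonist NPW; 0% = agonist plus vehicle and 100% = vehicle alone without agonist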
# MCHR1 antag – counter-screen for GPR7 antagonists: antagonists of human MCHR1; shares compounds with GPR7 antag; MCHR1-expressing cells, fluorescence antagonist assay; inhibition, % at 4.4 µM; hit rate 62% among 2,400; in the data active means inhibition above about 22%;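 further: 0% = vehicle with agonist and 100% = vehicle without agonist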
# Active calls of the source: *; x = no result shown. In the library only some 4.5% were active in any assay of this set; here they are far more common.
SMILES,OX1R antag-1,TAAR1 antag,OX1R antag-2,GPR7 antag,TAAR1 ag,CHO parental Ca,GPR7 antag cf,MCHR1 antag
Cc1c(NC(=O)COc2ccc3ccc(=O)oc3c2)c(=O)n(-c2ccccc2)n1C,3,-3,6,x,4,-18,x,x
CN(C)c1cccc(C(=O)Nc2cccc(S(=O)(=O)NC3=NCCC3)c2)c1,-16,0,9,5,1,-8,x,x
Cc1ccc(NC(=O)c2nc[nH]c2C(=O)NCCCCCNC(=O)OC(C)(C)C)cc1,-41,26,10,x,13,-33,x,x
CCC(=O)NCCSc1c[nH]c2ccccc12,-1,0,8,-7,5,-4,x,x
CCc1ccc(CN(C)C(=O)CCc2nnc(CCc3cccc(OC)c3)o2)nc1,-13,1,6,0,0,-14,x,x
CC(C)(C)c1ccc(C(=O)Nc2c3c(nn2C(C)(C)C)CS(=O)(=O)C3)cc1,-6,6,7,26*,7,3,15,23*
COc1ccc(C(=O)NCCn2ccc3ccccc32)cc1OC,-11,0,2,-1,2,-3,x,x
Cc1cc([N+](=O)[O-])nn1CC(=O)NC(C)c1ccccc1 (stereo unspecified),-7,-14,12,-7,4,-16,x,x
Nn1c(SCc2nc3ccccc3[nH]2)nnc1C1CCCCC1,-27,10,8,22*,6,-16,13,-3
Cc1ccc(Cn2cc(SCC(=O)Nc3nccs3)c3ccccc32)cc1,-34,-5,19,22,0,-2,x,x
COc1ccc(CCNC(=O)N2c3ccccc3Sc3ccccc32)cc1,30,44,45,42*,12,36*,45*,77*
CCOC(=O)c1sc(NC(=O)Nc2ccc(Cl)cc2)cc1C,67*,82*,86*,35*,13,79*,63*,72*
O=C(NC1CCCCC1)C(c1ccccc1)N(Cc1ccco1)C(=O)Cn1cnc2ccccc21 (stereo unspecified),x,-11,x,22*,12,x,17,14
Cc1cccc(OCc2nnc(SCC(=O)N(C)C3CCCCC3)o2)c1,x,14,x,x,1,x,x,x
CN1CCN(C(=O)OC2CC3CC2[C@H]2CCCCN2C3=O)CC1 (stereo partly specified),x,-5,x,x,1,x,x,x
O=c1cc2c(nn1Cc1ccc(F)cc1)-c1ccccc1CC2,-22,12,5,35*,9,-2,1,11
O=C(Cc1cccs1)N(Cc1ccco1)C1(C(=O)NC2CCCC2)CCCCC1,-9,10,18,46*,0,-16,53*,45*
CC(=O)c1ccc(N2CCN(C(=O)c3noc4c3CSc3ccccc3-4)CC2)cc1,-14,33,0,11,7,3,x,x
O=C1C2CC=CCC2C(=O)N1c1ccc(NCCc2ccc(O)cc2)c([N+](=O)[O-])c1 (stereo unspecified),4,40,22,31*,20,17,28*,55*
O=C(CCNC(=O)c1ccccc1)NCCc1ccc(Cl)cc1,4,5,7,10,1,-4,x,x
O=C(CCc1ccccc1)N/N=C/c1cc(Br)ccc1O,-13,15,11,-3,5,-9,x,x
CC1(C)CC(=O)C=C(c2ccccc2-c2ccc3c(c2)OCO3)C1=O,x,-2,x,x,-1,x,x,x
COc1ccc2oc(C(=O)OCC(=O)N(C)Cc3ccccc3)c(C)c2c1,-36,7,16,x,5,-4,x,x
C[C@H](O)[C@@H]1C(=O)N2CCc3c([nH]c4cccc(-c5ccccc5)c34)[C@@H]2C[C@@H]1N(C)C(=O)c1ccccc1,x,-13,x,x,1,x,x,x
CCc1ccc(N2C(=O)CN(Cc3ccccc3)C2=S)cc1,-23,10,7,39*,-1,0,5,-3
Cc1nc2cc(NC(=O)N(C)c3ccc4ccccc4c3)ccc2o1,-11,-5,21,32*,2,-9,11,26*
